Source: ChEMBL document CHEMBL3871279, “Bioactive Formylated Flavonoids from Eugenia rigida: Isolation, Synthesis, and X-ray Crystallography” (J Nat Prod, 2016)
Values after ≈ are worked out from the molar mass of the structure shown. Values joined by “and” are separate entries in the source; they are usually repeats but may differ in a detail not shown here. Equal values may be shown once.

Tests used:
[1] = Cytotoxicity against human BT549 cells assessed as reduction in cell viability after 48 hrs by neutral red dye-based assay; assay type: functional; details: BT-549, 48 h
How it was run: (§1)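 Cell lines from ATCC, seeded at 25 000 cells/well and incubated 24 h. Samples added at several concentrations, then 48 h further incubation. Viability read by modified Neutral Red uptake. IC50 taken from dose–response curves of percent decrease in viability against concentration. Doxorubicin positive control, DMSO vehicle control.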

[2] = Cytotoxicity against African green monkey Vero cells assessed as reduction in cell viability after 48 hrs by neutral red dye-based assay; assay type: toxicity; details: African green monkey (Chlorocebus sabaeus); how it was run: as §1
[3] = Cytotoxicity against pig LLC-PK1 cells assessed as reduction in cell viability after 48 hrs by neutral red dye-based assay; assay type: toxicity; details: pig (Sus scrofa); how it was run: as §1
[4] = Cytotoxicity against human SKOV3 cells assessed as reduction in cell viability after 48 hrs by neutral red dye-based assay; assay type: functional; details: SK-OV-3, 48 h; how it was run: as §1
Nakaseomyces glabratus [5] = test: Antimicrobial activity against Candida glabrata ATCC 90030 after 46 to 50 hrs by broth microdilution method; assay type: functional
How it was run: (§2)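 Modified CLSI broth microdilution. Samples serially diluted in 20% DMSO–saline and plated in duplicate. Inocula set by correcting OD630 of suspensions in incubation broth to final target inocula. Amphotericin B drug control. Plates read before and after incubation at 530 nm, or at 544ex/590em for A. fumigatus. IC50 is the concentration giving 50% growth relative to controls. MIC is the lowest concentration allowing no growth.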

Staphylococcus aureus [6] = test: Antimicrobial activity against methicillin-resistant Staphylococcus aureus ATCC 33591 by broth microdilution method; assay type: functional
Cryptococcus neoformans [7] = test: Antimicrobial activity against Cryptococcus neoformans ATCC 90113 after 70 to 74 hrs by broth microdilution method; assay type: functional; how it was run: as §2
[8] = Cytotoxicity against human HeLa cells assessed as reduction in cell viability after 48 hrs by neutral red dye-based assay; assay type: functional; how it was run: as §1
[9] = Cytotoxicity against human KB cells assessed as reduction in cell viability after 48 hrs by neutral red dye-based assay; assay type: functional; how it was run: as §1
Cryptococcus neoformans [10] = test: Fungicidal activity against Cryptococcus neoformans ATCC 90113 after 70 to 74 hrs by broth microdilution method; assay type: functional
How it was run: (§3)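 Fungicidal end point from the broth microdilution plates (20% DMSO–saline serial dilutions, duplicate wells, OD630-corrected inocula, amphotericin B control). 5 μL from each clear well transferred to agar and incubated. MFC is the lowest test concentration allowing no growth on agar.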

[11] = Cytotoxicity against human SK-MEL cells assessed as reduction in cell viability after 48 hrs by neutral red dye-based assay; assay type: functional; how it was run: as §1
Staphylococcus aureus [12] = test: Antimicrobial activity against Staphylococcus aureus ATCC 29213 by broth microdilution method; assay type: functional
Nakaseomyces glabratus [13] = test: Fungicidal activity against Candida glabrata ATCC 90030 after 46 to 50 hrs by broth microdilution method; assay type: functional; how it was run: as §3
Pichia kudriavzevii [14] = test: Antimicrobial activity against Candida krusei ATCC 6258 after 46 to 50 hrs by broth microdilution method; assay type: functional; how it was run: as §2
Candida albicans [15] = test: Antimicrobial activity against Candida albicans ATCC 90028 after 46 to 50 hrs by broth microdilution method; assay type: functional; how it was run: as §2
Candida albicans [16] = test: Fungicidal activity against Candida albicans ATCC 90028 after 46 to 50 hrs by broth microdilution method; assay type: functional; how it was run: as §3
Pichia kudriavzevii [17] = test: Fungicidal activity against Candida krusei ATCC 6258 after 46 to 50 hrs by broth microdilution method; assay type: functional; how it was run: as §3
Aspergillus fumigatus [18] = test: Antimicrobial activity against Aspergillus fumigatus ATCC 204305 after 46 to 50 hrs by broth microdilution method; assay type: functional; how it was run: as §2
Aspergillus fumigatus [19] = test: Fungicidal activity against Aspergillus fumigatus ATCC 204305 after 46 to 50 hrs by broth microdilution method; assay type: functional; how it was run: as §3
Staphylococcus aureus [20] = test: microbe, parasite or virus in culture; details: ATCC 29213
Staphylococcus aureus [21] = test: microbe, parasite or virus in culture; details: ATCC 33591
[22] = Nakaseomyces glabratus, ATCC 90030

| Structure (SMILES) | IC50 [1] [µM] | IC50 at 48 h [2] [µM] | IC50 at 48 h [3] [µM] | IC50 [4] [µM] | IC50 (Nakaseomyces glabratus [5]; [22]) [µM] | MIC (Nakaseomyces glabratus [5]; [22]) [µM] | IC50 (Cryptococcus neoformans [7]) [µM] | MIC (Cryptococcus neoformans [7]) [µM] | IC50 [8] [µM] | IC50 [9] [µM] | MFC (Cryptococcus neoformans [10]) [µM] | IC50 [11] [µM] | MFC (Nakaseomyces glabratus [13]) [µM] | IC50 (Pichia kudriavzevii [14]) [µM] | further results |
| --- | --- | --- | --- | --- | --- | --- | --- | --- | --- | --- | --- | --- | --- | --- | --- |
| O=Cc1c(O)cc(O)c(C(=O)CCc2ccccc2)c1O | > 10 | > 10 | > 10 | > 10 | 11.3 | 69.9 (≈ 20 µg/mL) | 10.5 | 17.4 (≈ 4.98 µg/mL) | > 10 | > 10 | 17.4 (≈ 4.98 µg/mL) | > 10 | – | – | IC50 (Staphylococcus aureus [6]): 36.6 µM; IC50 (Staphylococcus aureus [12]): 17.4 µM |
| O=Cc1c(O)cc(O)c2c1O[C@@H](c1ccccc1)CC2=O | > 10 | > 10 | > 10 | > 10 | 7.2 | 35.2 (≈ 10 µg/mL) | 19.3 | – | > 10 | > 10 | – | > 10 | 70.4 (≈ 20 µg/mL) | 41.2 | – |
| O=Cc1c(O)cc2c(c1O)C(=O)C[C@@H](c1ccccc1)O2 | > 10 | > 10 | > 10 | > 10 | 6.7 | 35.2 (≈ 10 µg/mL) | 63.2 | 70.4 (≈ 20 µg/mL) | > 10 | > 10 | – | > 10 | 70.4 (≈ 20 µg/mL) | 33.2 | – |
| O=Cc1c(O)cc(O)c2c1O[C@H](c1ccccc1)CC2=O | > 10 | > 10 | > 10 | > 10 | 7.4 | 35.2 (≈ 10 µg/mL) | 44.4 | 70.4 (≈ 20 µg/mL) | > 10 | > 10 | 70.4 (≈ 20 µg/mL) | > 10 | – | 29.9 | – |
| O=Cc1c(O)cc(O)c(C(=O)/C=C/c2ccccc2)c1O | > 10 | > 10 | > 10 | > 10 | – | – | 24.5 | 70.4 (≈ 20 µg/mL) | > 10 | > 10 | 70.4 (≈ 20 µg/mL) | > 10 | 70.4 (≈ 20 µg/mL) | 34.1 | IC50 (Nakaseomyces glabratus [5]): 10 µM and 35.2 µM; IC50 (Candida albicans [15]): 68.9 µM |
| O=Cc1c(O)cc2c(c1O)C(=O)C[C@H](c1ccccc1)O2 | > 10 | > 10 | > 10 | > 10 | 12.6 | 70.4 (≈ 20 µg/mL) | 61.5 | – | > 10 | > 10 | – | > 10 | 70.4 (≈ 20 µg/mL) | – | – |
| O=Cc1c(O)cc2oc(-c3ccccc3)cc(=O)c2c1O | > 10 | > 10 | > 10 | > 10 | 10.8 | – | – | – | > 10 | > 10 | – | > 10 | – | – | – |
| O=C1CC(c2ccccc2)Oc2cc(O)cc(O)c21 (racemic) | > 10 | > 10 | > 10 | > 10 | 42.9 | – | 28.8 | 78.1 (≈ 20 µg/mL) | > 10 | > 10 | – | > 10 | – | 65.5 | – |
| C[C@@H]1[C@H](O)[C@@H](C)/C=C/C=C/C=C/C=C/C=C/C=C/C=C/[C@H](O[C@@H]2O[C@H](C)[C@@H](O)[C@H](N)[C@@H]2O)C[C@@H]2O[C@](O)(C[C@@H](O)C[C@@H](O)[C@H](O)CC[C@@H](O)C[C@@H](O)CC(=O)O[C@H]1C)C[C@H](O)[C@H]2C(=O)O [AMPHOTERICIN B] | – | – | – | – | 0.2 | 0.7 (≈ 0.647 µg/mL) | 0.2 | 0.3 (≈ 0.277 µg/mL) | – | – | 0.3 (≈ 0.277 µg/mL) | – | 0.7 (≈ 0.647 µg/mL) | 0.6 | MFC (Candida albicans [16]): 0.7 µM (≈ 0.647 µg/mL); MFC (Pichia kudriavzevii [17]): 1.4 µM (≈ 1.29 µg/mL); MIC (Pichia kudriavzevii [14]): 1.3 µM (≈ 1.2 µg/mL); IC50 (Aspergillus fumigatus [18]): 1.4 µM; MIC (Aspergillus fumigatus [18]): 2.7 µM (≈ 2.5 µg/mL); MFC (Aspergillus fumigatus [19]): 5.4 µM (≈ 4.99 µg/mL) |
| O=C(O)c1cn(C2CC2)c2cc(N3CCNCC3)c(F)cc2c1=O [CIPROFLOXACIN] | – | – | – | – | – | – | – | – | – | – | – | – | – | – | IC50 (Staphylococcus aureus [6]): 0.2 µM; MBC (Staphylococcus aureus [20]): 1.5 µM (≈ 0.497 µg/mL); MBC (Staphylococcus aureus [21]): 3 µM (≈ 0.994 µg/mL) |
| COc1cccc2c1C(=O)c1c(O)c3c(c(O)c1C2=O)C[C@@](O)(C(=O)CO)C[C@@H]3O[C@H]1C[C@H](N)[C@H](O)[C@H](C)O1 [DOXORUBICIN] | 3.6 | > 10 | 17 | 2.6 | – | – | – | – | 4 | 3.8 | – | 1.5 | – | – | – |
